Results: ChEMBL document CHEMBL1148778, “Synthesis and characterization of nonsteroidal glucocorticoid receptor modulators for multiple myeloma” (J Med Chem, 2007)

How the values were obtained:
[1] = molecular target: T1, Glucocorticoid receptor (Homo sapiens, UniProt P04150); test: Binding affinity to GR
T1 sequence (P04150 whole entry): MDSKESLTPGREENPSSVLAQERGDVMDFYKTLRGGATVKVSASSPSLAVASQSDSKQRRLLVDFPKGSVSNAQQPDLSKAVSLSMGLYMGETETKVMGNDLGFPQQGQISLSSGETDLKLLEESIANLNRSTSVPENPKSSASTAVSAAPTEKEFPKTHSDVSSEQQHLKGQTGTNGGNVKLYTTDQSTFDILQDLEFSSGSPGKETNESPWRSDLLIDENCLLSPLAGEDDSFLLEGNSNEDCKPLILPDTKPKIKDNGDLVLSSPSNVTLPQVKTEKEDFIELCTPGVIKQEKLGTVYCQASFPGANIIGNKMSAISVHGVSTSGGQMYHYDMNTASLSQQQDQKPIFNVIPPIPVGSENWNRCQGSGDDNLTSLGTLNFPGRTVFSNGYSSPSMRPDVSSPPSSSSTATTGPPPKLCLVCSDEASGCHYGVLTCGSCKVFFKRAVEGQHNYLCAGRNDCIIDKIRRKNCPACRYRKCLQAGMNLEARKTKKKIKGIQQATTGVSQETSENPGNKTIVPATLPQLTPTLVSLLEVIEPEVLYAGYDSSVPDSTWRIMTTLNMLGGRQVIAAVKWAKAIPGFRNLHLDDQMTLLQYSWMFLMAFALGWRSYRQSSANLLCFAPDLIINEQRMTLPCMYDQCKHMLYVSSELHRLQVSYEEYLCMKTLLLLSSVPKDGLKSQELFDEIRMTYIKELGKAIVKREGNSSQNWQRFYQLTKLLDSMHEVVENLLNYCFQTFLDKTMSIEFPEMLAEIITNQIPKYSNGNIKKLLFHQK

[2] = molecular target: T1, Glucocorticoid receptor; test: Activity at human GR expressed in NHDFneo cells assessed as inhibition of IL-6 production; format: cell-based
[3] = tested on: RPMI-8226; test: Antiproliferative activity against human RPMI8226 cells after 4 days; format: functional, cell-based; details: RPMI-8226, 96 h
[4] = molecular target: T2, Androgen receptor (Homo sapiens, UniProt P10275); test: Binding affinity to AR
T2 sequence (P10275 whole entry): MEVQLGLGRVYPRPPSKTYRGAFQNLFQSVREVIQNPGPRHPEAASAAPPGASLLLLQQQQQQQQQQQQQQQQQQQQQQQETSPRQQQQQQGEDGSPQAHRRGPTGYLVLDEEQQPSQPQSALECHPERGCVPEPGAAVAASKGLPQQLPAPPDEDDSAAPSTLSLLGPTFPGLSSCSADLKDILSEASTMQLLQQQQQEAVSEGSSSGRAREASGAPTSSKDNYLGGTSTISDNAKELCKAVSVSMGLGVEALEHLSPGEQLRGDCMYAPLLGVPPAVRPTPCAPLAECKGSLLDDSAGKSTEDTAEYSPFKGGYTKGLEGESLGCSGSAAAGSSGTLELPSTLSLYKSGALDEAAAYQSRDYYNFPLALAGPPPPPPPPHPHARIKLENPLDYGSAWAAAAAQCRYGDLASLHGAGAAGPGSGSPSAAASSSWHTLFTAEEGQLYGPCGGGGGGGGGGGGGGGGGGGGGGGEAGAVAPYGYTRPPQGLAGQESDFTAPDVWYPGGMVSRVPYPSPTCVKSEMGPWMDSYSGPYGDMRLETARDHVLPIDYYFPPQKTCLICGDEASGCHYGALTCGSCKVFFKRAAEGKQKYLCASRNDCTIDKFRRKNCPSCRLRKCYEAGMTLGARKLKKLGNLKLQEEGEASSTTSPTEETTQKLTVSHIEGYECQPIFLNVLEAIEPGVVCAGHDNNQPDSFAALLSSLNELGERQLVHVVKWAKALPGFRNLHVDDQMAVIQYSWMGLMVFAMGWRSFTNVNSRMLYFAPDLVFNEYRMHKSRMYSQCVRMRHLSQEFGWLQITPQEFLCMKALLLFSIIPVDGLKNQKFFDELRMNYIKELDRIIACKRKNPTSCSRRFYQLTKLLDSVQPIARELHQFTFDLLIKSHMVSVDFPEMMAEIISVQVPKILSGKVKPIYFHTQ

[5] = molecular target: T3, Mineralocorticoid receptor (Homo sapiens, UniProt P08235); test: Binding affinity to MR
T3 sequence (P08235 whole entry): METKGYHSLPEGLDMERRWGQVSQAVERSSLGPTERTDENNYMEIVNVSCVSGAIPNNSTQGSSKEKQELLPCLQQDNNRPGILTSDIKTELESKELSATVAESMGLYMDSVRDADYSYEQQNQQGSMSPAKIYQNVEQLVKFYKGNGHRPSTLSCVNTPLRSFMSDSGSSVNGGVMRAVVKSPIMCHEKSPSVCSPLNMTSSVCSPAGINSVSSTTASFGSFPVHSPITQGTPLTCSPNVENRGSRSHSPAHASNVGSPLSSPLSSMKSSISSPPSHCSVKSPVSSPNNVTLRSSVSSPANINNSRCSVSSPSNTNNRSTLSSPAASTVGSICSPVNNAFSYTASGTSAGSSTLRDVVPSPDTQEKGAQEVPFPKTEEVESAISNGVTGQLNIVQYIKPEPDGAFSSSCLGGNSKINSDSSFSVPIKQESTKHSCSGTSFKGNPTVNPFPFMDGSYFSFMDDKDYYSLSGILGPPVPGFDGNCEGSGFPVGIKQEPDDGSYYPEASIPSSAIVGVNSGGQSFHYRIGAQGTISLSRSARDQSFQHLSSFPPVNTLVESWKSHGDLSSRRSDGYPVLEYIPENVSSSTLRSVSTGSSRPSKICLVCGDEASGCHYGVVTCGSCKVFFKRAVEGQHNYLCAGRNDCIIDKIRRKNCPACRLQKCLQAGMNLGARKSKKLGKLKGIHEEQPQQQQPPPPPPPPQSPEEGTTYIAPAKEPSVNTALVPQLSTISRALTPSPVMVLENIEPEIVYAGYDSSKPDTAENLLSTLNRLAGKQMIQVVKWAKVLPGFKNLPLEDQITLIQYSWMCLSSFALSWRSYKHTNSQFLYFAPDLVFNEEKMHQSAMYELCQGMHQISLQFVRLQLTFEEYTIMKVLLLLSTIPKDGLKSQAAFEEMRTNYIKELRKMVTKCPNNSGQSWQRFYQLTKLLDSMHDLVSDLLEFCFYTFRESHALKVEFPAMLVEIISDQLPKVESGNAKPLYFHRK
Method in brief: (§1)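 Competitive binding assays on PR and MR. Values are means of at least three separate experiments, each with triplicate determinations, ± SEM. A value without SEM comes from a single determination.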

[6] = molecular target: T1, Glucocorticoid receptor; test: Agonist activity at human GR expressed in CV1 cells by GRE activation assay; format: functional, cell-based, CV-1
[7] = tested on: RPMI-8226; test: Antiproliferative activity against human RPMI8226 cells after 4 days relative to Dexamethasone; format: functional
[8] = molecular target: T4, Progesterone receptor (Homo sapiens, UniProt P06401); test: Binding affinity to PR; method in brief: as §1
T4 sequence (P06401 whole entry): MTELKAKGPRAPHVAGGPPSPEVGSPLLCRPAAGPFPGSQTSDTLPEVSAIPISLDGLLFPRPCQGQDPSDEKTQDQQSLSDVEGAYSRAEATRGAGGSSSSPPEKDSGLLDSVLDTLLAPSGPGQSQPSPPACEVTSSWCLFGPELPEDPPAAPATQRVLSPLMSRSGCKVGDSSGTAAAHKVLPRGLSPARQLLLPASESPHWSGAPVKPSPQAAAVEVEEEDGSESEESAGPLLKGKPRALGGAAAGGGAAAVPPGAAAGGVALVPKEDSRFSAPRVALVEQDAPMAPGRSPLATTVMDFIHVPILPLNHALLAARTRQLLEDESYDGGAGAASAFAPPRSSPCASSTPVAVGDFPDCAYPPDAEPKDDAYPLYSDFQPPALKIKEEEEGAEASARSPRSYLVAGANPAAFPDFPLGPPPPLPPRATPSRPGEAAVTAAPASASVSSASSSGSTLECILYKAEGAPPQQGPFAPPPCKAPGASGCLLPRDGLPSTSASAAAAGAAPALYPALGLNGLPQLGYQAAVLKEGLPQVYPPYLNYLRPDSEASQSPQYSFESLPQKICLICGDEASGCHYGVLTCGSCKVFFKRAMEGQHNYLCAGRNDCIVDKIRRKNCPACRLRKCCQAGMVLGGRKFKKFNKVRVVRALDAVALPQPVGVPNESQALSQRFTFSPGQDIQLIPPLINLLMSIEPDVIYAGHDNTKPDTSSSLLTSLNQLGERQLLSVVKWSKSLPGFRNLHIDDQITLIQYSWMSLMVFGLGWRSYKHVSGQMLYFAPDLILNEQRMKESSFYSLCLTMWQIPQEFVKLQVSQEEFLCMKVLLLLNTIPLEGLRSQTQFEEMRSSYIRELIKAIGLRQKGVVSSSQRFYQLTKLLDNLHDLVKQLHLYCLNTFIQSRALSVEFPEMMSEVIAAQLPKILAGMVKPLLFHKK

[9] = molecular target: T1, Glucocorticoid receptor; test: Antagonist activity at human GR expressed in CV1 cells by GRE activation assay; format: functional, cell-based, CV-1

| SMILES | Ki [1] [nM] | IC50 [2] [nM] | IC50 [3] [nM] | Ki [4] [nM] | Ki [5] [nM] | EC50 [6] [nM] | Efficacy [7] [%] | Ki [8] [nM] | EC50 [9] [nM] |
| --- | --- | --- | --- | --- | --- | --- | --- | --- | --- |
| COc1c(O)ccc2c1-c1ccc3c(c1/C(=C/c1sccc1/C(C)=N/O)O2)C(C)=CC(C)(C)N3 | 0.6 | 1.1 | 9.9 | 290 | 21 | 5 | 96 | 790 | – |
| C[C@@H]1C[C@H]2[C@@H]3CCC4=CC(=O)C=C[C@]4(C)[C@@]3(F)[C@@H](O)C[C@]2(C)[C@@]1(O)C(=O)CO [DEXAMETHASONE] | – | – | 6.5 | – | – | – | 100 | – | – |
| COc1c(O)ccc2c1-c1ccc3c(c1/C(=C/c1sccc1C(C)O)O2)C(C)=CC(C)(C)N3 (racemic) | 1.2 | – | – | 1530 | 410 | – | – | 2290 | 1.3 |
| CC/C=C(\C)c1ccsc1/C=C1\Oc2ccc(O)c(OC)c2-c2ccc3c(c21)C(C)=CC(C)(C)N3 | 4.4 | 6.1 | 22 | 346 | 42 | 0.5 | 94 | 57 | – |
| COc1c(O)ccc2c1-c1ccc3c(c1/C(=C/c1sccc1C#N)O2)C(C)=CC(C)(C)N3 | – | 0.8 | 14 | – | – | 0.2 | 87 | – | – |
| COc1c(O)ccc2c1-c1ccc3c(c1/C(=C/c1sccc1C(=O)N1CCCCC1)O2)C(C)=CC(C)(C)N3 | – | 1 | 16 | – | – | 0.3 | 95 | – | – |
| COc1c(O)ccc2c1-c1ccc3c(c1/C(=C/c1sccc1C(O)C(F)(F)F)O2)C(C)=CC(C)(C)N3 (stereo in doubt; (-)-15) | – | – | – | – | – | – | – | – | 1.4 |
| COc1c(O)ccc2c1-c1ccc3c(c1/C(=C/c1sccc1C(O)C(F)(F)F)O2)C(C)=CC(C)(C)N3 (single isomer, unassigned; (+)) | – | – | – | – | – | – | – | – | 0.2 |
| COc1c(O)ccc2c1-c1ccc3c(c1/C(=C/c1sccc1CNCC(F)(F)F)O2)C(C)=CC(C)(C)N3 | – | 0.9 | 18 | – | – | 0.5 | 96 | – | – |
| COc1c(O)ccc2c1-c1ccc3c(c1/C(=C/c1sccc1C(=O)C1CCCCC1)O2)C(C)=CC(C)(C)N3 | – | – | – | – | – | – | – | – | 0.4 |
| CCCCC(O)c1ccsc1/C=C1\Oc2ccc(O)c(OC)c2-c2ccc3c(c21)C(C)=CC(C)(C)N3 (racemic) | – | – | – | – | – | – | – | – | 0.6 |
| COC(=O)c1ccsc1/C=C1\Oc2ccc(O)c(OC)c2-c2ccc3c(c21)C(C)=CC(C)(C)N3 | – | 1.8 | 27 | – | – | 1.4 | 95 | – | – |
| COc1c(O)ccc2c1-c1ccc3c(c1/C(=C/c1sccc1C(C)=O)O2)C(C)=CC(C)(C)N3 | – | 0.3 | 16 | – | – | 0.6 | 95 | – | – |
| COc1c(O)ccc2c1-c1ccc3c(c1/C(=C/c1sccc1COCCO)O2)C(C)=CC(C)(C)N3 | – | 1 | 22 | – | – | 1.6 | 98 | – | – |
| CCO/N=C(\C)c1ccsc1/C=C1\Oc2ccc(O)c(OC)c2-c2ccc3c(c21)C(C)=CC(C)(C)N3 | – | 0.5 | 16 | – | – | 0.4 | 98 | – | 1.9 |
